Measured values published in publication PMC6044926 (ACS Omega, 2017).
Where “and” joins values, the source holds several entries; their conditions need not be identical. Equal entries are not always repeated. Entries after “also recorded” stand apart in the source; their conditions may differ. Blank lines part the entries; values can stand above or below the molecule they belong to.

Tests used:
TPMT*6 (Y180F) [1] = target: T1, TPMT*6 (Y180F) (Homo sapiens, UniProt P51580, Y180F); experiment: Thermal denaturation by CD at 222 nm in the presence of ligand, TPMT*6; format: binding
T1 sequence (P51580 1-245 Y180F): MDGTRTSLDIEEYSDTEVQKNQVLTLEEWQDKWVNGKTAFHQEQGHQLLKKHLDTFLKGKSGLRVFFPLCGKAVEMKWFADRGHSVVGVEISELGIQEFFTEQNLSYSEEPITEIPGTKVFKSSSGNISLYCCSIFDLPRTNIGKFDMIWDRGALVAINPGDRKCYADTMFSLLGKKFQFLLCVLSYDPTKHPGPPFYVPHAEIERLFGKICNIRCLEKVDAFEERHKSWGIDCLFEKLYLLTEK
Method in brief: (§1)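 Far-UV CD thermal unfolding at 222 nm, 18 to 80 °C in 2° steps, 10 scans over 60 s per step. Sample was 3 μM purified recombinant TPMT in 20 mM potassium phosphate pH 7.3, 75 mM NaCl, 2% glycerol, 0.5 mM TCEP, 4 mm cuvette. Run without ligand, with 30 μM SAM, or with 60 μM ANS. Tm fitted from three independent measurements.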

TPMT*8 (R215H) [2] = target: T2, TPMT*8 (R215H) (Homo sapiens, UniProt P51580, R215H); experiment: ITC binding of SAM and ANS to TPMT*8
T2 sequence (P51580 1-245 R215H): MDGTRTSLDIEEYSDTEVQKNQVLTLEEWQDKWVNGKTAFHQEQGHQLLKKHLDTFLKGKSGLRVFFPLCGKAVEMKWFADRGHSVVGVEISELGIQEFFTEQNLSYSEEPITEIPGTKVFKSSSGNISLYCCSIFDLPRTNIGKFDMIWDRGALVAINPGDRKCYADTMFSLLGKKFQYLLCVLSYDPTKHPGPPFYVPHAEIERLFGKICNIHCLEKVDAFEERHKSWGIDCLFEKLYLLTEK
Method in brief: (§2)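 Isothermal titration calorimetry at 25 °C (reference power 7 μcal s−1) of ~50 μM His-tag-cleaved recombinant human TPMT (residues 1–245; E. coli BL21-CodonPlus(DE3)-RIL; Ni-NTA and gel filtration). Thirteen injections per run, at least three runs per variant–ligand pair, fitted to a binding model.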

TPMT*6 (Y180F) [3] = target: T1, TPMT*6 (Y180F); experiment: ITC binding of SAM and ANS to TPMT*6
Method in brief: as §2

TPMTwt [4] = target: T3, TPMTwt (Homo sapiens, UniProt P51580); experiment: Thermal denaturation by CD at 222 nm in the presence of ligand, TPMTwt; format: binding
T3 sequence (P51580 1-245): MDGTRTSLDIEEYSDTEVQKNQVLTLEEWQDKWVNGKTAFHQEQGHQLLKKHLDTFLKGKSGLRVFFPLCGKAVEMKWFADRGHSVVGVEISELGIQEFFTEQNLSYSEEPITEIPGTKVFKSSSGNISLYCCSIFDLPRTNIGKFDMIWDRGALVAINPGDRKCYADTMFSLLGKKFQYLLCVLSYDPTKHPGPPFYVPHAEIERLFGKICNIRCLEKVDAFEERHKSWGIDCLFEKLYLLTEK
Method in brief: as §1

TPMTwt [5] = target: T3, TPMTwt; experiment: ITC binding of SAM and ANS to TPMTwt; settings: dissociation constant, 25 °C
Method in brief: as §2

TPMT*8 (R215H) [6] = target: T2, TPMT*8 (R215H); experiment: Thermal denaturation by CD at 222 nm in the presence of ligand, TPMT*8; format: binding
Method in brief: as §1

TPMT*8 (R215H) [7] = target: T2, TPMT*8 (R215H); experiment: Thermal denaturation monitored as ANS fluorescence emission at 475 nm, TPMT*8; format: binding; settings: ANS emission at 475 nm, ANS in 20-fold molar excess (60 μM)
Method in brief: (§3)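 Scanned 18 to 80 °C in 2° steps. Excitation 360 nm, emission 400–600 nm. Tm taken from the relative change in maximum intensity at 475 nm, three independent measurements.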

TPMT*6 (Y180F) [8] = target: T1, TPMT*6 (Y180F); experiment: Thermal denaturation monitored as ANS fluorescence emission at 475 nm, TPMT*6; format: binding; settings: ANS emission at 475 nm, ANS in 20-fold molar excess (60 μM)
Method in brief: as §3

TPMT = target: T4, TPMT (Homo sapiens, UniProt P51580); experiment: ANS and SAM binding to TPMT, all investigated variants; settings: dissociation constant, ANS, ITC (fluorescence and ITC)
T4 sequence (P51580 1-245): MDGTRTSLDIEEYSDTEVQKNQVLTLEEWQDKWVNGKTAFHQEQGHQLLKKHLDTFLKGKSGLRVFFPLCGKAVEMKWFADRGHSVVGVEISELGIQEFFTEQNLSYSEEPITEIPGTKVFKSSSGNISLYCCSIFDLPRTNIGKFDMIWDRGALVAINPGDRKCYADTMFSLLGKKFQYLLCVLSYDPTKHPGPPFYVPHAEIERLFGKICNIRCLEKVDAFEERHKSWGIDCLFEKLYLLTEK
Method in brief: as §2

TPMTwt [9] = target: T3, TPMTwt; experiment: Thermal denaturation monitored as ANS fluorescence emission at 475 nm, TPMTwt; format: binding; settings: ANS emission at 475 nm, ANS in 20-fold molar excess (60 μM)
Method in brief: as §3

[10] = Thermal denaturation of the TPMT variants by CD at 222 nm, no ligand; format: physicochemical, human; settings: 3 μM protein, pH 7.3
Method in brief: as §1

[11] = TPMT enzyme activity on purified recombinant protein, 6-MP as substrate; format: biochemical, human; settings: 6-MP as thiopurine substrate
Method in brief: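 Activity of purified recombinant TPMT measured as rate of 6-methyl-mercaptopurine formation from 6-MP, with 14C-labelled S-adenosyl-L-methionine as methyl donor, following an earlier published protocol.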

[12] = cited from earlier work
[13] = SAM in 10-fold molar excess (30 μM), 3 μM protein
[14] = CD at 222 nm, ANS in 20-fold molar excess (60 μM), 3 μM protein

thermal melting temperature, circular dichroism, +SAM (TPMT*6 (Y180F) [1]; [13]): 40.5 ± 0.5 °C | Kd (TPMT*8 (R215H) [2]): 1500 ± 100 nM | Kd (TPMT*6 (Y180F) [3]): 1800 ± 500 nM | thermal melting temperature, circular dichroism, +SAM (TPMTwt [4]; [13]): 46.8 ± 0.5 °C | Kd (TPMTwt [5]; SAM): 2200 ± 700 nM | thermal melting temperature, circular dichroism, +SAM (TPMT*8 (R215H) [6]; [13]): 47.3 ± 0.3 °C
Molecule: C[S+](CC[C@H](N)C(=O)[O-])C[C@H]1O[C@@H](n2cnc3c(N)ncnc32)[C@H](O)[C@@H]1O (stereo partly shown) [SAM, S-adenosylmethionine]

thermal melting temperature, fluorescence, +ANS (TPMT*8 (R215H) [7]): 54.1 °C and 54.1 ± 0.3 °C | thermal melting temperature, +ANS (TPMT*6 (Y180F) [1]; [14]): 48.6 °C and 48.6 ± 0.7 °C | increase of Tm on addition of ANS (TPMT*6 (Y180F) [1]; CD at 222 nm, versus no ligand): 7.2 °C | Kd (TPMT*8 (R215H) [2]): 202 ± 11 nM | Kd (TPMT*6 (Y180F) [3]): 187 ± 32 nM | thermal melting temperature, fluorescence, +ANS (TPMT*6 (Y180F) [8]): 49.6 °C and 49.6 ± 0.4 °C | thermal melting temperature, +ANS (TPMTwt [4]; [14]): 53.8 °C and 53.8 ± 0.5 °C | increase of Tm on addition of ANS (TPMTwt [4]; CD at 222 nm, versus no ligand): 7.4 °C | Kd (TPMTwt [5]; ANS): 219 ± 58 nM | Kd (TPMT): ~200 nM and 200 nM | thermal melting temperature, fluorescence, +ANS (TPMTwt [9]): 54.1 °C and 54.1 ± 0.5 °C | thermal melting temperature, +ANS (TPMT*8 (R215H) [6]; [14]): 51.5 °C and 51.5 ± 0.4 °C | increase of Tm on addition of ANS (TPMT*8 (R215H) [6]; CD at 222 nm, versus no ligand): 5.0 °C
Molecule: O=S(=O)(O)c1cccc2cccc(Nc3ccccc3)c12 [ANS, 8-anilinonaphthalene-1-sulfonic acid]

B1: TPMT*6: naturally occurring TPMT variant, Y180F, purified recombinant protein (protein, UniProt P51580 1-245, looked up, variant Y180F)
Thiopurine S-methyltransferase: MDGTRTSLDIEEYSDTEVQKNQVLTLEEWQDKWVNGKTAFHQEQGHQLLKKHLDTFLKGKSGLRVFFPLCGKAVEMKWFADRGHSVVGVEISELGIQEFFTEQNLSYSEEPITEIPGTKVFKSSSGNISLYCCSIFDLPRTNIGKFDMIWDRGALVAINPGDRKCYADTMFSLLGKKFQFLLCVLSYDPTKHPGPPFYVPHAEIERLFGKICNIRCLEKVDAFEERHKSWGIDCLFEKLYLLTEK
thermal melting temperature, circular dichroism, no ligand [10]: 41.4 ± 1.1 °C | in vitro enzyme functionality [11]: fully functional; also recorded: normal functionality

B2: TPMT*8: naturally occurring TPMT variant, R215H, purified recombinant protein (protein, UniProt P51580 1-245, looked up, variant R215H)
Thiopurine S-methyltransferase: MDGTRTSLDIEEYSDTEVQKNQVLTLEEWQDKWVNGKTAFHQEQGHQLLKKHLDTFLKGKSGLRVFFPLCGKAVEMKWFADRGHSVVGVEISELGIQEFFTEQNLSYSEEPITEIPGTKVFKSSSGNISLYCCSIFDLPRTNIGKFDMIWDRGALVAINPGDRKCYADTMFSLLGKKFQYLLCVLSYDPTKHPGPPFYVPHAEIERLFGKICNIHCLEKVDAFEERHKSWGIDCLFEKLYLLTEK
thermal melting temperature, circular dichroism, no ligand [10]: 46.5 ± 0.4 °C | in vitro enzyme functionality [11]: fully functional; also recorded: normal functionality | reported in vivo enzyme activity class [12]: intermediate

B3: TPMTwt: recombinant wild-type human thiopurine S-methyltransferase (residues 1–245) (protein, UniProt P51580 1-245, looked up)
Thiopurine S-methyltransferase: MDGTRTSLDIEEYSDTEVQKNQVLTLEEWQDKWVNGKTAFHQEQGHQLLKKHLDTFLKGKSGLRVFFPLCGKAVEMKWFADRGHSVVGVEISELGIQEFFTEQNLSYSEEPITEIPGTKVFKSSSGNISLYCCSIFDLPRTNIGKFDMIWDRGALVAINPGDRKCYADTMFSLLGKKFQYLLCVLSYDPTKHPGPPFYVPHAEIERLFGKICNIRCLEKVDAFEERHKSWGIDCLFEKLYLLTEK
thermal melting temperature, circular dichroism, no ligand [10]: 46.4 ± 0.6 °C
